Measured values from different studies.
Lines come from different studies, so protocols differ.
Target: Homeodomain-interacting protein kinase 1 (HIPK1, Homo sapiens, UniProt Q86Z02)

Cn1nc(C(F)(F)F)cc1-c1cnc(N2CCc3cc(S(=O)(=O)Nc4c(F)cc(Cl)cc4F)cc(N4CCCC4=O)c32)nc1 — remaining binding (cell-free assay, competition with immobilised ligand; 1 µM): 87%
O=C(O)c1ccc2c(c1)nc(Nc1ccccc1)c1ccncc12 — remaining activity (enzyme activity, inhibitor, radiometric; 1 µM): 30%
CO[C@@H](C)c1c(Nc2ccc([C@@H](N(C)C(=O)C3CCS(=O)(=O)CC3)C(F)(F)F)cc2)cnc2cc(Cl)nn12 — remaining binding (cell-free assay, competition with immobilised ligand; 1 µM): 56%
COc1cc2ncnc(Nc3ccc(Oc4ccccc4)cc3C)c2cc1OC — inhibition (enzyme activity, inhibitor; 1 µM): 1%
O=C(O)c1ccc2c(c1)nc(Nc1ccc3ccccc3c1)c1ncncc12 — remaining activity (enzyme activity, inhibitor, radiometric; 1 µM): 1%
N#CCCc1ccc2c(c1)-c1[nH]c3ccc([N+](=O)[O-])cc3c1CC(=O)N2 — remaining signal (cell-free assay; 0.5 µM): 97.9%
CCCS(=O)(=O)Nc1ccc(F)c(C(=O)c2c[nH]c3ncc(-c4ccc(Cl)cc4)cc23)c1F — inhibition (enzyme activity, inhibitor; 1 µM): < 10%
FC(F)(F)Oc1cccc(-c2cnc3ccc(-c4ccncc4)nn23)c1 — activity vs control (enzyme activity, inhibitor, radiometric; 5 µM): 29%
CNC(=O)c1cc(Oc2ccc(NC(=O)Nc3ccc(Cl)c(C(F)(F)F)c3)cc2)ccn1 — inhibition (enzyme activity, inhibitor; 0.3 µM): 14%
O=C(O)c1ccc2c(c1)nc(Nc1cccc(F)c1)c1ncncc12 — remaining activity (enzyme activity, inhibitor, radiometric; 1 µM): 3%
CNC(=O)Nc1ccc2c(c1)CC[C@@]21OC(=O)N(CC(=O)N(Cc2ccc(F)cc2)[C@@H](C)C(F)(F)F)C1=O — remaining binding (cell-free assay, competition with immobilised ligand; 1 µM): 85%
O=C1NC(=O)c2cc(Nc3ccc(F)cc3)c(Nc3ccc(F)cc3)cc21 — remaining signal (cell-free assay; 0.5 µM): 102%
COc1cc(/C=C/C(=O)CC(=O)/C=C/c2ccc(O)c(OC)c2)ccc1O — activity vs control (enzyme activity, inhibitor; 1 µM): 44%
O=C(O)c1ccc2c(c1)nc(Nc1ccc(F)c(Cl)c1)c1ncncc12 — remaining activity (enzyme activity, inhibitor, radiometric; 1 µM): 6%
Cn1cc(Cl)c2c(Oc3c(F)cc(Nc4cc(Cl)nc(N)n4)cc3F)ccnc21 — remaining binding (cell-free assay, competition with immobilised ligand; 0.1 µM): 100%
Cc1sc(C(=O)NC2COC2)cc1-n1cc(NC(=O)Nc2c(F)cccc2Cl)cn1 — remaining activity (enzyme activity, inhibitor; 10 µM): 116%
Cc1c[nH]c2nccc(Oc3c(F)cc(Nc4cc(Cl)nc(N)n4)cc3F)c12 — remaining binding (cell-free assay, competition with immobilised ligand; 0.1 µM): 100%
Cc1ccc(C(=O)NCc2ccsc2)cc1C#Cc1cn(C(C)C)c2ncnc(N)c12 — activity vs control (enzyme activity, inhibitor; 1 µM): 106%
COc1cc2nccc(Oc3ccc(NC(=O)c4c5n(n(-c6ccc(F)cc6)c4=O)CCCC5)cc3)c2cc1OC — inhibition (enzyme activity, inhibitor; 0.1 µM): 12%
CC1=C(C#N)C(c2ccc3c(c2)c(NC(=O)c2ccccc2C)nn3C)C(C#N)=C(C)N1 — remaining binding (cell-free assay, competition with immobilised ligand; 1 µM): 71%
O=C(O)c1ccc2c(c1)nc(Nc1ccc(F)c(Cl)c1)c1ccncc12 — remaining activity (enzyme activity, inhibitor, radiometric; 1 µM): 8%
CCC(=O)N[C@H]1CC[C@@H](C(=O)N(C)c2ccc(-c3nc4ccccc4o3)cc2)C1 — remaining binding (cell-free assay, competition with immobilised ligand; 1 µM): 80%
Cc1ccc(Nc2nccc(N(C)c3ccc4c(C)n(C)nc4c3)n2)cc1S(N)(=O)=O — inhibition (enzyme activity, inhibitor; 10 µM): 21%
O=C1Nc2ccc(Cl)cc2C1=Cc1cc(Cl)c(O)c(Cl)c1 — remaining signal (cell-free assay; 0.5 µM): 102%
O=C(O)c1ccc2c(c1)nc(NCCc1cccc(Cl)c1)c1ncncc12 — remaining activity (enzyme activity, inhibitor, radiometric; 1 µM): 35%
Cc1ccc(NC(=O)c2ccc(C)c(C(F)(F)F)c2)cc1C#Cc1nn(C2CCC(O)CC2)c2ncnc(N)c12 (stereo not drawn) — remaining signal (cell-free assay; 10 µM): 107%
O=C(O)c1ccc2c(c1)nc(NCCc1cccc(Cl)c1)c1ccncc12 — remaining activity (enzyme activity, inhibitor, radiometric; 1 µM): 20%
CNC(=O)c1ccc(Nc2ncc(C(F)(F)F)c(NCc3nccnc3N(C)S(C)(=O)=O)n2)cc1 — remaining binding (cell-free assay, competition with immobilised ligand; 0.1 µM): 27%
CCN(CC)CCNC(=O)c1c(C)[nH]c(/C=C2\C(=O)Nc3ccc(F)cc32)c1C — inhibition (enzyme activity, inhibitor; 0.3 µM): 26%
O=C(O)c1ccc2c(c1)nc(NCCc1ccccc1)c1ccncc12 — remaining activity (enzyme activity, inhibitor, radiometric; 1 µM): 12%
